The species named for data set [1] is Mus musculus. As to the kind of experiment: Toxicity in mouse. Conditions: in vivo.
The test system of data set [2] is Plasmodium berghei. Briefly: Antimalarial activity against Plasmodium berghei infected in mouse at 320 to 640 mg/kg.
Data set [3] has as its system Plasmodium cynomolgi. As to the kind of experiment: Antimalarial activity against Plasmodium cynomolgi infected in rhesus monkey at 10 mg/kg. It is filed as functional, organism-based. More on the design: dose 10 mg/kg. The procedure, abridged:
(§1)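 Radical curative test in rhesus monkeys infected with P. cynomolgi, with compounds given at 0.5, 1 or 10 mg/kg. The read-out is either cures per number of animals treated or the day of relapse for animals not cured.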

Data set [4] concerns Rhesus monkey. As to the kind of experiment: Toxicity in rhesus monkey at 160 mg/kg. It is filed as organism-based, Macaca mulatta. Also noted: dose 160 mg/kg. As to conditions: in vivo.
Data set [5] deals with Plasmodium cynomolgi. As to the kind of experiment: Antimalarial activity against Plasmodium cynomolgi infected in rhesus monkey at 0.5 mg/kg. The class given is functional, organism-based. More on the design: dose 0.5 mg/kg. The method in brief: as §1
Data set [6] relates to Plasmodium cynomolgi. Briefly: Antimalarial activity against Plasmodium cynomolgi infected in rhesus monkey at 1 mg/kg. It is filed as functional, organism-based. Also noted: dose 1 mg/kg. The method in brief: as §1

This is an account of results in ChEMBL document CHEMBL3244103, “Modifications of primiaquine as antimalarials. 2. 5-Phenylthio and 5-anilino derivatives of primaquine” (J Med Chem, 1978).

Active and inactive are the calls of the source. No cut-off for these calls is given here.

With `COc1ccc(Sc2c(OC)cc(NC(C)CCCN)c3ncccc23)cc1.O=C(O)CC(O)(CC(=O)O)C(=O)O` (stereo unspecified), in data set [1], the Activity entry is “Non-toxic”. Further, the result in data set [2] was Active.
For the compound `COc1cc(NC(C)CCCN)c2ncccc2c1Sc1ccc2ccccc2c1` (stereo unspecified), in data set [3], the result was Active.
`COc1cc(NC(C)CCCN)c2ncccc2c1.O=P(O)(O)O.O=P(O)(O)O` (stereo unspecified) [PRIMAQUINE PHOSPHATE]: the Activity entry in data set [4] was “Toxic”.
On to `COc1cc(NC(C)CCCN)c2ncccc2c1Sc1cccc(Cl)c1` (stereo unspecified), for which, in data set [3], the result was Active.
For `COc1cc(NC(C)CCCN)c2ncccc2c1Sc1ccc(Cl)cc1` (stereo unspecified), the result in data set [3] was Active. In data set [5], the outcome was inactive.
Regarding `COc1cc(NC(C)CCCN)c2ncccc2c1Sc1cc(Cl)ccc1Cl` (stereo unspecified), the outcome in data set [3] was Active.
Regarding `COc1cc(NC(C)CCCN)c2ncccc2c1Sc1cccc(C(F)(F)F)c1` (stereo unspecified), the result in data set [6] was Active.
For `COc1cc(NC(C)CCCN)c2ncccc2c1Sc1ccccc1Cl` (stereo unspecified), in data set [3], the outcome was Active.
Same read-out and setting: for `COc1cc(NC(C)CCCN)c2ncccc2c1Sc1ccc(Cl)c(Cl)c1` (stereo unspecified) the value was “Active”.
